Where a name gives a salt, the structure may show the parent alone.
What was measured:
[1] = Antiaggregatory activity in pig platelets assessed as inhibition of platelet-activating factor-induced platelet aggregation after 5 mins; type: functional, cell-based; conditions: Sus scrofa
How it was run: (§1)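 Pig blood (6 pigs) was spun at 1000 rpm for 10 min to give PRP, then 1500 rpm for 10 min to give PPP. PRP was adjusted to 2×10^8 platelets/ml with autologous PPP. Compound (final 100 µM to 0.001 µM, diluted in NS) or NS was added before agonist: ADP 10 µM, AA 350 µM or PAF 0.1 µM final. Aggregation was read optically at 37 °C for 5 min, in sixplicate. IC50 came from the concentration–inhibition curve.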

[2] = Antiaggregatory activity in pig platelets assessed as inhibition of adenosine diphosphate-induced platelet aggregation after 5 mins; type: functional, cell-based; conditions: Sus scrofa; how it was run: as §1
[3] = Antiaggregatory activity in pig platelets assessed as inhibition of arachidonic acid-induced platelet aggregation after 5 mins; type: functional, cell-based; conditions: Sus scrofa; how it was run: as §1
Rattus norvegicus [4] = experiment: Antithrombotic activity in Wister rat assessed as reduction of thrombus weight at 1 nmol/kg, po (reference value: 31.87 +/- 1.71 mg); type: functional
[5] = Antiplatelet activity in rabbit platelets assessed as inhibition of collagen-induced platelet aggregation; type: functional, cell-based; conditions: Oryctolagus cuniculus
Rattus norvegicus [6] = experiment: Antithrombotic activity in Wister rat assessed as reduction of thrombus weight at 10 nmol/kg, po (reference value: 31.87 +/- 1.71 mg); type: functional
Rattus norvegicus [7] = experiment: Antithrombotic activity in Wister rat assessed as reduction of thrombus weight at 10 nmol/kg, po (reference value: 28.21 +/- 1.11 mg); type: functional
Rattus norvegicus [8] = experiment: Antithrombotic activity in Wister rat assessed as reduction of thrombus weight at 0.1 nmol/kg, po (reference value: 31.87 +/- 1.71 mg); type: functional
Rattus norvegicus [9] = experiment: Antithrombotic activity in Wister rat assessed as reduction of thrombus weight at 0.01 nmol/kg, po (reference value: 31.87 +/- 1.71 mg); type: functional
Rattus norvegicus [10] = experiment: Antithrombotic activity in po dosed Wister rat assessed as reduction of thrombus weight; type: functional, organism-based
Rattus norvegicus [11] = experiment: Antithrombotic activity in Wister rat assessed as reduction of thrombus weight at 160 to 165 umol/kg, po (reference value: 31.87 +/- 1.71 mg); type: functional

Row | SMILES | IC50 [1] | IC50 [2] | IC50 [3] | Activity (Rattus norvegicus [4]) | IC50 [5] | Activity (Rattus norvegicus [6]) | Activity (Rattus norvegicus [7]) | Activity (Rattus norvegicus [8]) | Activity (Rattus norvegicus [9]) | Activity (Rattus norvegicus [10]) | Activity (Rattus norvegicus [11])
1 | Cc1nc(C(=O)NNC(=O)[C@@H](N)CCC(=O)OCc2ccccc2)cc2c1[nH]c1ccccc12 | 64.3 µM | 58.9 µM | 2.3 µM | 18.8 mg | – | – | – | – | – | – | –
2 | c1ccc2c(c1)[nH]c1cnccc12 [NORHARMANE] | – | – | – | – | 130 µM | – | – | – | – | – | –
3 | Cc1nc(C(=O)NNC(=O)[C@H](CC(C)C)NC(=O)OC(C)(C)C)cc2c1[nH]c1ccccc12 | 1.2 µM | 31.6 µM | 3.2 µM | – | – | 23.8 mg | 21.06 mg | – | – | – | –
4 | Cc1nc(C(=O)NNC(=O)[C@@H](N)CC(C)C)cc2c1[nH]c1ccccc12 | 1.1 µM | 23 µM | 8.2 µM | 24.49 mg | – | – | – | – | – | – | –
5 | Cc1nc(C(=O)NNC(=O)[C@@H](N)[C@@H](C)O)cc2c1[nH]c1ccccc12 | 20.9 µM | 24.8 µM | 5.2 µM | 23.65 mg | – | – | – | – | – | – | –
6 | Cc1nc(C(=O)NNC(=O)[C@H](CC(N)=O)NC(=O)OC(C)(C)C)cc2c1[nH]c1ccccc12 | 507 µM | 609 µM | 19.7 µM | – | – | 24.14 mg | 21.36 mg | – | – | – | –
7 | Cc1nccc2c1[nH]c1cc(O)ccc12 [HARMOL HYDROCHLORIDE] | – | – | – | – | 130 µM | – | – | – | – | – | –
8 | CC1=NCCc2c1[nH]c1cc(O)ccc21 [HARMALOL] | – | – | – | – | 130 µM | – | – | – | – | – | –
9 | Cc1nc(C(=O)NNC(=O)[C@@H]2CCCN2C(=O)OC(C)(C)C)cc2c1[nH]c1ccccc12 | 134 µM | 166 µM | 20.6 µM | – | – | 23.04 mg | 20.39 mg | – | – | – | –
10 | Cc1nc(C(=O)NNC(=O)[C@@H](N)CC(N)=O)cc2c1[nH]c1ccccc12 | 39.7 µM | 65.8 µM | 6.2 µM | 23.97 mg | – | – | – | – | – | – | –
11 | Cc1nc(C(=O)NNC(=O)[C@H](CO)NC(=O)OC(C)(C)C)cc2c1[nH]c1ccccc12 | 119 µM | 276 µM | 19.9 µM | – | – | 21.1 mg | 18.67 mg | – | – | – | –
12 | Cc1nc(C(=O)NNC(=O)[C@@H](NC(=O)OC(C)(C)C)C(C)C)cc2c1[nH]c1ccccc12 | 50 µM | 156 µM | 3.7 µM | – | – | 24.01 mg | 24.01 mg | – | – | – | –
13 | Cc1nc(C(=O)NNC(=O)[C@@H](N)C(C)C)cc2c1[nH]c1ccccc12 | 2 µM | 20.8 µM | 0.3 µM | 18.3 mg | – | – | – | 23.8 mg | 27.12 mg | Dose-dependent effect | –
14 | CC[C@H](C)[C@H](NC(=O)OC(C)(C)C)C(=O)NNC(=O)c1cc2c([nH]c3ccccc32)c(C)n1 | 1.4 µM | 51.1 µM | 2.4 µM | – | – | 23.3 mg | 20.62 mg | – | – | – | –
15 | Cc1nc(C(=O)NNC(=O)[C@@H](N)Cc2ccc(O)cc2)cc2c1[nH]c1ccccc12 | 37.4 µM | 74.6 µM | 1.7 µM | 18.56 mg | – | – | – | – | – | – | –
16 | Cc1nccc2c1[nH]c1ccccc12 [HARMAN] | – | – | – | – | 130 µM | – | – | – | – | – | –
17 | Cc1nc(C(=O)NN)cc2c1[nH]c1ccccc12 | 92.8 µM | 110 µM | 32.9 µM | – | – | 26.66 mg | – | – | – | – | –
18 | Cc1nc(C(=O)NNC(=O)[C@H](C)NC(=O)OC(C)(C)C)cc2c1[nH]c1ccccc12 | 162 µM | 118 µM | 20 µM | – | – | 22.67 mg | 20.06 mg | – | – | – | –
19 | CC(=O)Oc1ccccc1C(=O)O [ASPIRIN] | – | – | – | – | – | – | – | – | – | – | 18.86 mg
20 | Cc1nc(C(=O)NNC(=O)[C@H](Cc2c[nH]c3ccccc23)NC(=O)OC(C)(C)C)cc2c1[nH]c1ccccc12 | 4.3 µM | 21.7 µM | 0.6 µM | – | – | 21.52 mg | 19.04 mg | – | – | – | –

Row | SMILES | IC50 [1] | IC50 [2] | IC50 [3] | Activity (Rattus norvegicus [4]) | IC50 [5] | Activity (Rattus norvegicus [6]) | Activity (Rattus norvegicus [7]) | Activity (Rattus norvegicus [8]) | Activity (Rattus norvegicus [9]) | Activity (Rattus norvegicus [10]) | Activity (Rattus norvegicus [11])
21 | COc1ccc2c(c1)[nH]c1c(C)nccc12 [HARMINE] | – | – | – | – | 130 µM | – | – | – | – | – | –
22 | Cc1nc(C(=O)NNC(=O)[C@H](Cc2ccc(O)cc2)NC(=O)OC(C)(C)C)cc2c1[nH]c1ccccc12 | 12.7 µM | 152 µM | 13 µM | – | – | 23.73 mg | 21 mg | – | – | – | –
23 | Cc1nc(C(=O)NNC(=O)CNC(=O)OC(C)(C)C)cc2c1[nH]c1ccccc12 | 348 µM | 722 µM | 20.7 µM | – | – | 26.83 mg | 23.74 mg | – | – | – | –
24 | Cc1nc(C(=O)NNC(=O)CN)cc2c1[nH]c1ccccc12 | 52.9 µM | 53.3 µM | 5.2 µM | 23.7 mg | – | – | – | – | – | – | –
25 | Cc1nc(C(=O)NNC(=O)[C@@H]2CCCN2)cc2c1[nH]c1ccccc12 | 44.5 µM | 48.7 µM | 5.8 µM | 24.37 mg | – | – | – | – | – | – | –
26 | Cc1nc(C(=O)NNC(=O)[C@@H](N)Cc2cnc[nH]2)cc2c1[nH]c1ccccc12 | 42.5 µM | 25.7 µM | 0.2 µM | 18.1 mg | – | – | – | – | – | – | –
27 | CC[C@H](C)[C@H](N)C(=O)NNC(=O)c1cc2c([nH]c3ccccc32)c(C)n1 | 5.6 µM | 74 µM | 3.6 µM | 23.12 mg | – | – | – | – | – | – | –
28 | Cc1nc(C(=O)NNC(=O)[C@@H](NC(=O)OC(C)(C)C)[C@@H](C)O)cc2c1[nH]c1ccccc12 | 31.9 µM | 531 µM | 4.7 µM | – | – | 22.87 mg | 20.24 mg | – | – | – | –
29 | Cc1nc(C(=O)NNC(=O)[C@H](Cc2cn(C(=O)OC(C)(C)C)cn2)NC(=O)OC(C)(C)C)cc2c1[nH]c1ccccc12 | 7.7 µM | 94.6 µM | 4.8 µM | – | – | 21.32 mg | 18.87 mg | – | – | – | –
30 | Cc1nc(C(=O)NNC(=O)[C@H](C)N)cc2c1[nH]c1ccccc12 | 47.4 µM | 58.9 µM | 6.7 µM | 24.39 mg | – | – | – | – | – | – | –
31 | Cc1nc(C(=O)NNC(=O)[C@@H](N)CC(=O)OCc2ccccc2)cc2c1[nH]c1ccccc12 | 52.9 µM | 81.7 µM | 3.7 µM | 23.23 mg | – | – | – | – | – | – | –
32 | Cc1nc(C(=O)NNC(=O)[C@H](CCC(=O)OCc2ccccc2)NC(=O)OC(C)(C)C)cc2c1[nH]c1ccccc12 | 362 µM | 524 µM | 6.3 µM | – | – | 22.2 mg | 19.65 mg | – | – | – | –
33 | Cc1nc(C(=O)NNC(=O)[C@@H](N)CCCCN)cc2c1[nH]c1ccccc12 | 52.9 µM | 58.9 µM | 4.1 µM | 23.3 mg | – | – | – | – | – | – | –
34 | Cc1nc(C(=O)NNC(=O)[C@@H](N)Cc2c[nH]c3ccccc23)cc2c1[nH]c1ccccc12 | 19.3 µM | 28.9 µM | 8.7 µM | 24.56 mg | – | – | – | – | – | – | –
35 | COc1ccc2c3c([nH]c2c1)C(C)=NCC3 [HARMALINE] | – | – | – | – | 130 µM | – | – | – | – | – | –
36 | Cc1nc(C(=O)NNC(=O)[C@@H](N)CO)cc2c1[nH]c1ccccc12 | 52.9 µM | 50.9 µM | 9 µM | 24.78 mg | – | – | – | – | – | – | –
37 | Cc1nc(C(=O)NNC(=O)[C@H](CCCCNC(=O)OC(C)(C)C)NC(=O)OC(C)(C)C)cc2c1[nH]c1ccccc12 | 106 µM | 321 µM | 3.4 µM | – | – | 22.32 mg | 19.75 mg | – | – | – | –
38 | Cc1nc(C(=O)NNC(=O)[C@H](CC(=O)OCc2ccccc2)NC(=O)OC(C)(C)C)cc2c1[nH]c1ccccc12 | 196 µM | 117 µM | 5.2 µM | – | – | 21.44 mg | 18.97 mg | – | – | – | –
39 | CSCC[C@H](NC(=O)OC(C)(C)C)C(=O)NNC(=O)c1cc2c([nH]c3ccccc32)c(C)n1 | 52.9 µM | 417 µM | 21.7 µM | – | – | 20.96 mg | 18.55 mg | – | – | – | –
40 | CSCC[C@H](N)C(=O)NNC(=O)c1cc2c([nH]c3ccccc32)c(C)n1 | 13.4 µM | 58.9 µM | 4.7 µM | 23.43 mg | – | – | – | – | – | – | –

— ChEMBL document CHEMBL1909521, “A class of novel N-(1-methyl-β-carboline-3-carbonyl)-N'-(aminoacid-acyl)-hydrazines: aromatization leaded design, synthesis, in vitro anti-platelet aggregation/in vivo anti-thrombotic evaluation and 3D QSAR analysis” (Eur J Med Chem, 2011)
